Data reported in ChEMBL document CHEMBL5046307 (ACS Med Chem Lett, 2022).
In brackets after ≈: the same amount, converted by molar mass.

Key:
[1] = Inhibition of rat electron transport chain complex 1 assessed as reduction in cellular ATP measured after 24 hrs by celltiter-glo assay
Cytochrome P450 1A2 = target: T1, Cytochrome P450 1A2 (Homo sapiens, UniProt P05177); assay: Inhibition of CYP1A2 in human liver microsomes using phenacetin as substrate by LC-MS/MS analysis
T1 sequence (P05177 whole entry): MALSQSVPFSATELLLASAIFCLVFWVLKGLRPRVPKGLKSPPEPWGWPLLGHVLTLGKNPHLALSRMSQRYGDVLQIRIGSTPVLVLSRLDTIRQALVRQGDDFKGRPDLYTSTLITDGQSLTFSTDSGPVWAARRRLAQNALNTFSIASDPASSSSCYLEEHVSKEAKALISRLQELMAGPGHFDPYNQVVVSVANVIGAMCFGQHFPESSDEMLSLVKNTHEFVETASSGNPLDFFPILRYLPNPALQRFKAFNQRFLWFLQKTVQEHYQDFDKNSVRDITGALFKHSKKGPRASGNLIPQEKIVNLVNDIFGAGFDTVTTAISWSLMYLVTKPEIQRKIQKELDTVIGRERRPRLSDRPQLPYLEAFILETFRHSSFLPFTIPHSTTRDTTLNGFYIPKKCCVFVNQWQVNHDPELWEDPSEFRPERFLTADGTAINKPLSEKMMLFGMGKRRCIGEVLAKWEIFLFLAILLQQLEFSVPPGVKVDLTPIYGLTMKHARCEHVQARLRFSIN

[2] = Plasma protein binding in mouse assessed as fraction unbound incubated for 6 to 8 hrs by LC-MS/MS analysis; assay type: ADME, cell-free; conditions: time 6-8 hrs
[3] = target: Voltage-gated inwardly rectifying potassium channel KCNH2 (Homo sapiens, UniProt Q12809); assay: Inhibition of human ERG by patch-clamp assay
[4] = Half life in Wistar rat plasma at 0.4 mg/kg, iv by LC-MS/MS analysis; assay type: ADME, organism-based
Cytochrome P450 2C8 = target: T2, Cytochrome P450 2C8 (Homo sapiens, UniProt P10632); assay: Inhibition of CYP2C8 in human liver microsomes using amodiaquine as substrate by LC-MS/MS analysis
T2 sequence (P10632 whole entry): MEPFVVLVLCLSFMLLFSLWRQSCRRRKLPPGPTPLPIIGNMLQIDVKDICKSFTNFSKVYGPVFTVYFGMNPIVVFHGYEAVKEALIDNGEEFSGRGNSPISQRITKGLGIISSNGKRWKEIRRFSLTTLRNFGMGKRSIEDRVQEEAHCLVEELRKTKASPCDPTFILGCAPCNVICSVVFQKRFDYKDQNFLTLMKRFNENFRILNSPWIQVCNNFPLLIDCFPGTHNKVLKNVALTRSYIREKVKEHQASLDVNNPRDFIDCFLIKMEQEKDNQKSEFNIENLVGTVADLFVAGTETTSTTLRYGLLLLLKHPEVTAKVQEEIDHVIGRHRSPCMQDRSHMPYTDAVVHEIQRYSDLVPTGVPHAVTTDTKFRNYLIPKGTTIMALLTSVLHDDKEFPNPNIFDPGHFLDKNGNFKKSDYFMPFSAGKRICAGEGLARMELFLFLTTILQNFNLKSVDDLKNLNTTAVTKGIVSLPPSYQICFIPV

Cytochrome P450 2D6 = Cytochrome P450 2D6 (Homo sapiens, UniProt P10635); assay: Inhibition of CYP2D6 in human liver microsomes using dextromethorphan as substrate by LC-MS/MS analysis
[5] = Efflux ratio of apparent permeability across basolateral to apical side over apical to basolateral side in human Caco2 cells at 2 uM incubated for 2 hrs by LC-MS/MS analysis; conditions: Caco-2
[6] = Inhibition of dog electron transport chain complex 1 assessed as reduction in cellular ATP measured after 24 hrs by celltiter-glo assay; conditions: Canis lupus familiaris
[7] = Metabolic stability in rat hepatocyte assessed as maximum bioavailability measured up to 90 mins by LC-MS/MS analysis; assay type: ADME; conditions: rat hepatocytes, read-out: Fmax
[8] = Inhibition of human electron transport chain complex 1 in human NCI-H1299 cells assessed as reduction in cellular ATP level measured after 24 hrs by CellTiter-Glo assay; assay type: cell-based; conditions: Homo sapiens, NCI-H1299, 24 h
Method in brief: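 ATP-dependent luciferase luminescence read in H1299 cells, first without (M1) and then after adding the complex II substrate succinate (M2), to separate complex I block from downstream respiratory-chain inhibition or uncoupling.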

[9] = Lipophilicity, logD of compound; conditions: octanol/water
[10] = Solubility of the compound at pH 6.5; conditions: buffer
[11] = Volume of distribution at steady state in Wistar rat plasma at 0.4 mg/kg, iv by LC-MS/MS analysis; assay type: ADME, organism-based; conditions: read-out: Vdss
[12] = Oral bioavailability in Wistar rat plasma at 0.8 mg/kg by LC-MS/MS analysis; assay type: ADME, organism-based
Cytochrome P450 2C9 = Cytochrome P450 2C9 (Homo sapiens, UniProt P11712); assay: Inhibition of CYP2C9 in human liver microsomes using diclofenac as substrate by LC-MS/MS analysis
[13] = AUC in Wistar rat plasma at 0.8 mg/kg, po by LC-MS/MS analysis; assay type: ADME, organism-based; design: dose 0.8 mg/kg; conditions: in vivo
Cytochrome P450 3A4 = Cytochrome P450 3A4 (Homo sapiens, UniProt P08684); assay: Inhibition of CYP3A4 in human liver microsomes using midazolam as substrate by LC-MS/MS analysis
[14] = target: T3, Nuclear receptor subfamily 1 group I member 2 (Homo sapiens, UniProt O75469); assay: Transactivation of PXR (unknown origin) expressed in human DPX2 cells co-expressing luciferase gene under control of CYP3A4 promoter assessed as increase in luciferase activity incubated for 24 hrs by luminescence based analysis; conditions: dpx2, 24 h
T3 sequence (O75469 whole entry): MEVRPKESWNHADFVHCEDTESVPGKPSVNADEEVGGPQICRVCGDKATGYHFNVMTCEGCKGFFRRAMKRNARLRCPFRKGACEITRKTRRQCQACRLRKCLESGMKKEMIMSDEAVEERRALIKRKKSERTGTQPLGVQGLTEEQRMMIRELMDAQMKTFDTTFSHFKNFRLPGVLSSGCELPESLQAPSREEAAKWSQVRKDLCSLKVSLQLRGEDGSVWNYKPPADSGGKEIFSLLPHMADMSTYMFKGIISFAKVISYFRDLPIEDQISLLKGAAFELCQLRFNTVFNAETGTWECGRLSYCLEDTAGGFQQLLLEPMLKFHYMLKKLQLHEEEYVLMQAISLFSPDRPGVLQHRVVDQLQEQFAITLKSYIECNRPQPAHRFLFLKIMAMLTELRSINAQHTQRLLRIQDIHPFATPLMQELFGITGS

[15] = Apparent permeability across apical to basolateral side in human Caco2 cells assessed as drug recovery at 2 uM and measured for 2 hrs by LC-MS/MS analysis; conditions: Caco-2
[16] = Inhibition of mouse electron transport chain complex 1 assessed as reduction in cellular ATP measured after 24 hrs by celltiter-glo assay
[17] = Clearance in male Wistar rat blood at 0.4 mg/kg, iv by LC-MS/MS analysis

Chain of Cytochrome P450 2D6 (P10635 whole entry): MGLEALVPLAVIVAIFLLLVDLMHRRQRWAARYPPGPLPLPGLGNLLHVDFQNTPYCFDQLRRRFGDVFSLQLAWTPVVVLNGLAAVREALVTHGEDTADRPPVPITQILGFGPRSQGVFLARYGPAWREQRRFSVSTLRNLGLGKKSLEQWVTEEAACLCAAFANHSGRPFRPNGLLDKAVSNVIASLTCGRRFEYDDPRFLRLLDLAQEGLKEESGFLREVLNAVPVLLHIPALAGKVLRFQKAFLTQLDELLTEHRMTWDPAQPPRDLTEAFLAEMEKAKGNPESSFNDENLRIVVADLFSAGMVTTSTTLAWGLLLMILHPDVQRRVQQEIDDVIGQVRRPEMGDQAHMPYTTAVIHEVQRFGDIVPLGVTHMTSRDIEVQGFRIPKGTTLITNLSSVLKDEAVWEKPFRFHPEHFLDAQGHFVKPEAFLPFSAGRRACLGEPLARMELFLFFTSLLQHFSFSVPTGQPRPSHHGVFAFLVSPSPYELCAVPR
Chain of Voltage-gated inwardly rectifying potassium channel KCNH2 (Q12809 whole entry): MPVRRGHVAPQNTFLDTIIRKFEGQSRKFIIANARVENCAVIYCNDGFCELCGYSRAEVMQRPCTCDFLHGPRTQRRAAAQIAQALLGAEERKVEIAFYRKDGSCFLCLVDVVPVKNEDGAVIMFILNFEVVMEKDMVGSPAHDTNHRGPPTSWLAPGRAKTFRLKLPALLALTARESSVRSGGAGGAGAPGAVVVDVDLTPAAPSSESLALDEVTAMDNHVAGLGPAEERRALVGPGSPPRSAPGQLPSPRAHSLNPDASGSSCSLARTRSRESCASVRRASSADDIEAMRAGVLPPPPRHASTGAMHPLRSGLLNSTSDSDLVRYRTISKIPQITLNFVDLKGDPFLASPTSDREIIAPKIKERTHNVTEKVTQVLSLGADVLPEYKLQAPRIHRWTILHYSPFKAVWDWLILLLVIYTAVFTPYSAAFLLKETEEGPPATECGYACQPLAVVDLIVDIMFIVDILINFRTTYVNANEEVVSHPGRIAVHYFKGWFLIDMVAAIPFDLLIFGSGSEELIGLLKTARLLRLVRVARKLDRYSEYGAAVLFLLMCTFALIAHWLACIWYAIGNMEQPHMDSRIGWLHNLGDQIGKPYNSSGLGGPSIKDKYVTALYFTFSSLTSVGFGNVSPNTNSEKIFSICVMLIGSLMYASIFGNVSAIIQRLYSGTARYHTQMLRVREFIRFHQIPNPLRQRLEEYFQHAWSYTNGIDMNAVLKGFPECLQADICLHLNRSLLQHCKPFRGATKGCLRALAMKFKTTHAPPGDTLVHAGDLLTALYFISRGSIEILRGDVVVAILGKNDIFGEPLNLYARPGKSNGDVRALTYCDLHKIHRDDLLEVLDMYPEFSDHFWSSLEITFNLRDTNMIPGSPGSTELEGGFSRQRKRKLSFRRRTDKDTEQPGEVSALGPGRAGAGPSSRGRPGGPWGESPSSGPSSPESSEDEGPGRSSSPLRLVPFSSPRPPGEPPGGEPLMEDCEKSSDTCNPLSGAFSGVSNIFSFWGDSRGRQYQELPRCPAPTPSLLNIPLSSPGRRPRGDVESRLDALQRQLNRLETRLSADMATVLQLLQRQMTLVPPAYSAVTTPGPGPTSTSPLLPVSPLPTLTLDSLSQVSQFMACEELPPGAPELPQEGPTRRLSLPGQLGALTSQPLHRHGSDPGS
Chain of Cytochrome P450 3A4 (P08684 whole entry): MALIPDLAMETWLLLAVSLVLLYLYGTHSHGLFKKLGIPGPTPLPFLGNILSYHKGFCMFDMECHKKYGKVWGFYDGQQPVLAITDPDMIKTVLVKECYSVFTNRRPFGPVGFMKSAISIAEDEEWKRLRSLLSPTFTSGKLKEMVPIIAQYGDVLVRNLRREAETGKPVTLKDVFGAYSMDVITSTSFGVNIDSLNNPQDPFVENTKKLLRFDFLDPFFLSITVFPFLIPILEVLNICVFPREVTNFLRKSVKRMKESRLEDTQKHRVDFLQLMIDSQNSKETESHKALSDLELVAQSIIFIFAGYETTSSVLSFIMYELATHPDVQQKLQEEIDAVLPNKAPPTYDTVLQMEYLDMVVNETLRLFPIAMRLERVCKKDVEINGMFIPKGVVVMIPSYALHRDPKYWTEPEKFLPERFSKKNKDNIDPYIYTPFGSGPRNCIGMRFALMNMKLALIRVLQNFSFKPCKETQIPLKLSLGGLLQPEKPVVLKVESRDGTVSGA
Chain of Cytochrome P450 2C9 (P11712 whole entry): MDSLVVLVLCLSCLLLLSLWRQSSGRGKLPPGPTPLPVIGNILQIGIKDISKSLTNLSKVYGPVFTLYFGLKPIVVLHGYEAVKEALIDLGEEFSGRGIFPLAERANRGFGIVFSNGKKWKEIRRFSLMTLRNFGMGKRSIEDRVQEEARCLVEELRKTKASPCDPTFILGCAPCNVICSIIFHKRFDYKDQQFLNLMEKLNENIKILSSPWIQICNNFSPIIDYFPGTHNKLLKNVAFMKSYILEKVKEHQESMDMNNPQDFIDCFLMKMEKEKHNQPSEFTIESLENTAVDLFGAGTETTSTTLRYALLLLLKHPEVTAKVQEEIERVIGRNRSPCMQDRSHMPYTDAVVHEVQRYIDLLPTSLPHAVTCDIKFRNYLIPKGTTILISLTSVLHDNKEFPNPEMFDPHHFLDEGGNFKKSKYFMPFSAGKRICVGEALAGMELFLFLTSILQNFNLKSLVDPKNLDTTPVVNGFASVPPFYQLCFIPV

- IC50 (Cytochrome P450 1A2): > 20 µM
- Fu [2]: 0.43%
- half-life [4]: 6.2 h
- IC50 (Cytochrome P450 2C8): 7.8 µM
- IC50 (Cytochrome P450 2D6): > 20 µM
- efflux ratio at 2 h, 2 µM [5]: 0.44
- Fh at 1.5 h [7]: 81%
- logD [9]: 2.8
- solubility [10]: 1.6 µg/mL (≈ 3.85 µM)
- Vd [11]: 2.2 L/kg
- bioavailability [12]: 76%
- IC50 (Cytochrome P450 2C9): 15 µM
- AUC [13]: 3.1 kg·h/L
- IC50 (Cytochrome P450 3A4): > 20 µM
- MEC [14]: > 50 µM
- Papp A→B at 2 h, 2 µM [15]: 9.2 ×10⁻⁶ cm/s
- clearance [17]: 6.67 mL/min/kg
Structure (SMILES): c1ccc2oc(-c3csc(C4CCN(Cc5nc6ncccc6[nH]5)CC4)n3)cc2c1
- IC50 [1]: 0.027 µM
- IC50 [3]: 3 µM
- IC50 [6]: 0.047 µM
- IC50 [8]: 0.079 µM
- IC50 [16]: 0.038 µM
